Measured values: ChEMBL document CHEMBL4038330, “Discovery of Potent Orally Active Protease-Activated Receptor 1 (PAR1) Antagonists Based on Andrographolide” (J Med Chem, 2017)

Key:
Cavia porcellus [1] = experiment: In vivo antagonist activity at PAR1 in guinea pig assessed as inhibition of thrombin-stimulated platelet aggregation at 10 mg/kg, po pretreated for 2 hrs followed by thrombin stimulation measured after 5 mins; format: functional
[2] = AUC (0 to infinity) in Wistar rat at 1 mg/kg, iv administered as bolus dose measured up to 24 hrs post dose by HPLC-MS/MS analysis; format: ADME, organism-based; set-up: dose 1 mg/kg, time infinity, route intravenous; conditions: in vivo
Outline: (§1)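 Male Wistar rats, n = 6 per group, dosed intragastrically at 5 mg/kg or intravenously at 1 mg/kg. Blood concentrations followed over 24 h. Parameters from non-compartmental analysis, reported as median ± SD.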

Rattus norvegicus [3] = experiment: Toxicity in Wistar rat assessed as body weight at 1 mg/kg, iv administered as bolus dose measured up to 24 hrs post dose; format: organism-based; conditions: in vivo
Outline: (§2)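 Male Wistar rats, n = 6 per group, given 1 mg/kg intravenously or 5 mg/kg intragastrically. Blood concentrations followed over 24 h. Non-compartmental analysis; values as median ± SD. Bioavailability from oral versus intravenous exposure.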

Rattus norvegicus [4] = experiment: AUMC (0 to infinity) in Wistar rat at 5 mg/kg, po measured up to 24 hrs post dose by HPLC-MS/MS analysis; format: ADME, organism-based; conditions: in vivo; outline: as §2
Cavia porcellus [5] = experiment: In vivo antagonist activity at PAR1 in guinea pig assessed as inhibition of TRAP-stimulated platelet aggregation at 30 mg/kg, po pretreated for 2 hrs followed by TRAP stimulation measured after 5 mins; format: functional
[6] = AUC (0 to infinity) in Wistar rat at 5 mg/kg, po measured up to 24 hrs post dose by HPLC-MS/MS analysis; format: ADME, organism-based; set-up: dose 5 mg/kg, time infinity, route oral; conditions: in vivo; outline: as §1
[7] = MRT (0 to infinity) in Wistar rat at 5 mg/kg, po measured up to 24 hrs post dose by HPLC-MS/MS analysis; format: ADME, organism-based; conditions: in vivo; outline: as §2
Plasma [8] = experiment: Drug metabolism in Wistar rat plasma assessed as [M2+O] metabolite formation at 5 mg/kg, po administered as single dose measured at 3 hrs post dose by LC-HRMS analysis; format: ADME, organism-based; conditions: in vivo
Outline: (§3)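 Rats dosed orally at 10 mg/kg or 5 mg/kg. Plasma taken at 3.0 h after dosing. Parent and metabolites detected by extracted ion chromatograms.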

Plasma [9] = experiment: Stability in Wistar rat assessed as parent compound level in plasma at 5 mg/kg, po administered as single dose measured at 3 hrs post dose by LC-HRMS analysis; format: ADME, organism-based; conditions: in vivo; outline: as §3
[10] = Apparent clearance in Wistar rat at 5 mg/kg, po measured up to 24 hrs post dose by HPLC-MS/MS analysis; format: ADME, organism-based; conditions: in vivo, read-out: CL(app) (converted); outline: as §2

AUC(0-inf) [2]: 552 ng·h/mL
AUMC (Rattus norvegicus [4]): 8382 ng·h/mL
AUC(0-inf) [6]: 1450 ng·h/mL
MRT inf [7]: 5.6 h
Drug metabolism (Plasma [8]): Metabolite_Detected
Stability (Plasma [9]): Stable
CL/F [10]: 75 mL/min/kg
Compound: CC1CC[C@@H]2C(C)(C)[C@H](O)CC[C@@]2(C)[C@@H]1/C=C/c1ccc(-c2cccc(F)c2)cn1 (single isomer, unassigned)
inhibition in vivo at 10 mg/kg (Cavia porcellus [1]): 66.9%
Activity (Rattus norvegicus [3]): 226 g
inhibition in vivo at 30 mg/kg (Cavia porcellus [5]): 98.7%
